KCNK3 inh – human KCNK3 channel inhibitors, primary screen, CHO cells, FluxOR thallium flux, B-score | AID 602410, 2012 | FluxOR fluorescence; active compounds read low | Potassium channel subfamily K member 3 (Homo sapiens), O14649 | hit rate 0.84% among 340,000 | B-score at 10 µM;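 active means B-score under library mean minus 4 SD, starting fluorescence ratio at most library mean plus 5 SD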;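 further: more negative B-score means stronger inhibition of thallium flux through KCNK3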
KCNQ1 block – inhibitors of human KCNQ1 channel, primary screen, cell-based, thallium flux, high-throughput; CHO-K1 KCNQ1, FluxOR thallium flux fluorescence; active compounds read high; B-score at 10 µM; Potassium voltage-gated channel subfamily KQT member 1 (Homo sapiens), P51787; hit rate 1.3% among 310,000;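 active means compounds whose thallium flux B-score, printed positive for inhibition, exceeds three library SD while starting fluorescence stays within three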;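 further: channel opened by potassium depolarization with thallium stimulus after 20 min compound exposure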
hERG protect – hERG rescue from dofetilide block, primary screen, cell-based, CHO-hERG, FluxOR thallium flux, dofetilide IC70. Voltage-gated inwardly rectifying potassium channel KCNH2 (Homo sapiens), Q12809. dofetilide IC70 present. activation (rescue from dofetilide block), less the hit threshold, % at 10 µM. hit rate 0.51% among 310,000. AID 1511, 2009;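 active means activation above the mean of controls blocked by dofetilide plus 5 SD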;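 further: thallium influx through hERG after potassium depolarization seen as dye fluorescence rise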
KCNK9 inh – KCNK9 potassium channel inhibitors, primary screen, HEK293 cells, thallium flux | Potassium channel subfamily K member 9 (Homo sapiens), Q9NPC2 | FluxOR thallium flux fluorescence; active compounds read low | B-score at 10 µM | hit rate 1.2% among 310,000 | AID 488922, 2010;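 active means ratio B-score over 3 SD below the library mean, with starting fluorescence within 5 SD of its mean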;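 further: negative B-score means less thallium flux so channel inhibition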
KCNQ1 pot – potentiators or activators of KCNQ1 channel, primary screen, cell-based, thallium flux, high-throughput; Potassium voltage-gated channel subfamily KQT member 1 (Homo sapiens), P51787; CHO-K1 KCNQ1, thallium flux FluxOR fluorescence; active compounds read high; B-score at 10 µM; hit rate 0.35% among 310,000;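 active means fluorescence ratio B-score, a plate-corrected score, at least three library SD, with initial intensity B-score within 5 SD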
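Doses: Single concentration per compound, DMSO matched to controls | Test system: KCNQ1-transfected CHO-K1 cells | Timing: 90 min dye loading and 20 min compound exposure, both at room temperature | Measured by: Kinetic FluxOR thallium fluorescence, 10-s 1-Hz baseline, 110-s post-stimulus read | Medium: Assay buffer with matched DMSO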
KCNK3 inh conf – retest of human KCNK3 channel inhibitors, confirmation, CHO cells, FluxOR thallium flux, triplicate | FluxOR fluorescence; 0% buffer, 100% carvedilol maximal block | hit rate 99% among 2,400 | ratio percent of control, % at 10 µM | shares compounds with KCNK3 inh | AID 651638, 2012;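 active means ratio percent of control, averaged over triplicates, above buffer control mean plus 5 SD, cut at about 64% in these data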;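 further: ratio is the fluorescence rise from min to max over baseline after thallium stimulus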
KCNK3 uninduced – thallium flux inhibition in non-induced cells, primary screen, counter-screen for KCNK3 inhibitor project, cell-based, non-induced KCNK3 line, FluxOR thallium, triplicate; shares compounds with KCNK3 inh; thallium flux ratio (lower = more inhibition) at 10 µM; non-induced KCNK3 parental cells; active compounds read low; AID 651747, 2012; hit rate 40% among 2,400;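 active means thallium flux ratio, averaged over three wells, more than 5 SD below the buffer control mean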;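 further: host cells are CHO cells without KCNK3 induction; ratio is peak minus trough fluorescence over baseline then normalized to buffer controls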
Numbers without * were called inactive; i = inactive; x = no result shown. Most compounds without a hit are left out; they make up all but 3.1% or so of the library.

SMILES | KCNK3 inh | KCNQ1 block | hERG protect | KCNK9 inh | KCNQ1 pot | KCNK3 inh conf | KCNK3 uninduced
COc1cc(C)ccc1OCCOc1cc(C)ccc1Cl | -8.72* | i | -9.6 | i | i | 88.3* | i
Cn1c(=O)n(CCCOc2ccc(Cl)cc2)c2ccccc21 | -8.7* | i | -11.1 | i | i | 99.7* | i
CN1CCN(C2Cc3cc(Cl)ccc3Sc3cc(F)ccc32)CC1 (stereo not drawn) | -10.3* | i | -12.9 | i | i | 144.0* | i
CNC(=O)c1cc(C(=O)c2c(Cl)cccc2Cl)c[nH]1 | i | i | -8.5 | i | i | x | x
CCOC(=O)CC(NC(=O)c1cccc2c1C(=O)N(Cc1cccnc1)C2)c1ccc(OCC)c(OC)c1 (stereo not drawn) | i | i | -4.3 | i | i | x | x
CCOn1c(=O)c(-c2cccc3ccccc23)[n+]([O-])c2ccccc21 | i | i | -9.5 | i | i | x | x
O=C(c1ccc2ccccc2c1)N1CCN(S(=O)(=O)/C=C/c2ccccc2)CC1 | -9.11* | i | -10.3 | i | i | 95.7* | i
Cc1ccc(-c2ccc(C#N)c(=O)n2CC(=O)N(C)C)cc1 | i | i | -4.8 | i | i | x | x
COc1cc(C(CC(=O)Nc2ccccn2)N2Cc3ccccc3C2=O)cc(OC)c1OC (stereo not drawn) | i | i | -5.2 | i | i | x | x
Cc1ccc(NC(=O)c2ccc(Cl)c(S(=O)(=O)N3CCc4ccccc43)c2)nc1 | -11.5* | x | x | x | x | 144.3* | 0.133*
S=C(NCC1CCCO1)Nc1ccccc1 (stereo not drawn) | i | i | -4.9 | i | i | x | x
COc1ccc(Cl)cc1NC(=O)NC(C)C | i | i | -9.7 | i | i | x | x
O=C(Nc1ccccc1N1CCN(C(=O)c2ccc(Cl)cc2)CC1)c1cc2ccccc2o1 | -12.3* | i | -5.8 | i | i | 121.0* | 0.143*
Cc1[nH]c2ccc(F)cc2c1CCN(Cc1ccco1)C(=S)NC(C)(C)C | -10.5* | 7* | 1.0 | i | i | 119.7* | 0.159*
CCOc1ccccc1/C=N/NC(=O)Cc1csc(Nc2cccc(C(F)(F)F)c2)n1 | -8.75* | i | -2.7 | i | i | 131.0* | 0.146*
Cc1nn(-c2ccccc2)c(C)c1/C=N/NC(=O)c1cc(-c2cccs2)[nH]n1 | i | i | -8.3 | i | i | x | x
CCN(CC)S(=O)(=O)c1cccc(C(=O)OCc2cc(=O)n3nc(C)sc3n2)c1 | i | i | -15.9 | i | i | x | x
CCOc1ccccc1NC(=O)c1cc(-c2cc(OC)c(OC)c(OC)c2)nc2ccccc12 | -9.7* | i | -21.1 | i | i | 132.3* | 0.0927*
CCCCSc1nc2c(c(C(F)(F)F)c1C#N)CCC2 | -9.12* | i | -11.1 | i | i | 119.0* | 0.146*
CC(C)(C)C(=O)Nc1ccccc1C(=O)NCc1ccco1 | -9.28* | i | -12.9 | i | i | 65.3* | i
CC(C)Oc1ccc(C(=O)NC2(C(F)(F)F)N=C3SCCN3C2=O)cc1 (stereo not drawn) | i | i | -5.8 | i | i | x | x
CCC(CC)CN1CCC(CN2C(=S)NC[C@@H]2[C@@H](C)CC)CC1 | i | x | x | x | x | x | x
CCOc1ccc(NC(=O)c2ccc3[nH]c(=O)c(=O)[nH]c3c2)cc1 | i | i | -8.5 | i | i | x | x
O=C(Nc1ccc(S(=O)(=O)N2CCOCC2)cc1)c1cc(-c2cc(Cl)ccc2O)n[nH]1 | -8.75* | i | -15.5 | i | i | 128.0* | 0.134*
CCCn1c(N)c(C(=O)CSc2nc(C3CC3)n(-c3ccccc3)n2)c(=O)[nH]c1=O | i | x | x | x | x | x | x
SMILES | KCNK3 inh | KCNQ1 block | hERG protect | KCNK9 inh | KCNQ1 pot | KCNK3 inh conf | KCNK3 uninduced
CCN(C(=O)COC(=O)Cn1c(=O)oc2ccccc21)c1c(N)n(Cc2ccccc2)c(=O)[nH]c1=O | i | x | x | x | x | x | x
CCOC(=O)C1=CNS(=O)(=O)NC1c1ccc2ccccc2c1 (stereo not drawn) | i | x | x | x | x | x | x
CCCCCn1c(N)c(-c2nc3ccccc3s2)c2c([N+](=O)[O-])nn(C)c(=O)c21 | -11.3* | 11* | -42.9 | i | i | 101.7* | 0.147*
O=C(CCc1c[nH]c2ccccc12)OCc1cccc([N+](=O)[O-])c1 | -9.37* | i | -10.5 | i | i | 83.3* | i
CC1=CC(C)(C)N2C(=O)C3(C(C#N)=C(N)Oc4cc(O)ccc43)c3c(C)c(C)cc1c32 (stereo not drawn) | -8.91* | i | -16.2 | i | i | 81.0* | 0.16*
O=C(C1=NNCC1c1ccccc1)C1CO1 (stereo not drawn) | i | i | -7.0 | i | i | x | x
CCN(CC(=O)Nc1cccc(C(C)=O)c1)S(=O)(=O)c1ccccc1 | i | i | -3.9 | i | i | x | x
CN(C)C=NC(=O)c1[nH]c2ccc(Cl)cc2c1-c1ccccc1 | i | i | -3.1 | i | i | x | x
CCOC(=O)c1sc2nc(C)nc(N3CCCCC3C)c2c1C (stereo not drawn) | -8.78* | i | -10.7 | i | i | 90.3* | 0.148*
COC(=O)c1ccc(C(=O)N2CCCC(N3CCN(c4ccc(F)cc4)CC3)C2)nc1 (stereo not drawn) | i | i | 0.8 | i | i | x | x
O=C(N/N=C/c1cn(-c2ccccc2)nc1-c1cccnc1)c1ccccc1 | -9.51* | i | -14.2 | i | i | 98.0* | i
O=C1N=c2ccccc2=C1c1sc(=S)n(NC(=O)c2cccc(O)c2)c1O | i | i | -4.3 | i | i | x | x
CCN(CC)S(=O)(=O)c1ccc(C(=O)N2CCN(CCN3C(=O)c4cccc5cccc(c45)C3=O)CC2)cc1 | x | i | 0.1 | i | i | x | x
CCCCC(=O)Oc1c(S(=O)(=O)c2ccc(C)cc2)c(C)nn1C(C)(C)C | -9.93* | i | -1.4 | i | i | 95.3* | i
CCOC(=O)C1(Cc2ccccc2C)CCCN(C(=O)c2ccc(CSC)o2)C1 (stereo not drawn) | i | i | -10.9 | i | i | x | x
CCc1ccc(NC(=S)N(CCCN2CCOCC2)Cc2ccco2)cc1 | i | i | -8.8 | i | i | x | x
